Assay results reported in ChEMBL document CHEMBL1133913, “Discovery of (R)-1-[2-hydroxy-3-(4-hydroxy-phenyl)-propyl]-4-(4-methyl-benzyl)-piperidin-4-ol: a novel NR1/2B subtype selective NMDA receptor antagonist” (Bioorg Med Chem Lett, 2001).

Tests used:
[1] = biological target: T1, Adrenergic receptor alpha-1 (Homo sapiens, UniProt P35348+P25100+P35368); assay: (§1) In vitro binding affinity towards Alpha-1 adrenergic receptor by displacing [3H]prazosin radioligand; assay type: protein assay
T1 sequence (P35348 whole entry): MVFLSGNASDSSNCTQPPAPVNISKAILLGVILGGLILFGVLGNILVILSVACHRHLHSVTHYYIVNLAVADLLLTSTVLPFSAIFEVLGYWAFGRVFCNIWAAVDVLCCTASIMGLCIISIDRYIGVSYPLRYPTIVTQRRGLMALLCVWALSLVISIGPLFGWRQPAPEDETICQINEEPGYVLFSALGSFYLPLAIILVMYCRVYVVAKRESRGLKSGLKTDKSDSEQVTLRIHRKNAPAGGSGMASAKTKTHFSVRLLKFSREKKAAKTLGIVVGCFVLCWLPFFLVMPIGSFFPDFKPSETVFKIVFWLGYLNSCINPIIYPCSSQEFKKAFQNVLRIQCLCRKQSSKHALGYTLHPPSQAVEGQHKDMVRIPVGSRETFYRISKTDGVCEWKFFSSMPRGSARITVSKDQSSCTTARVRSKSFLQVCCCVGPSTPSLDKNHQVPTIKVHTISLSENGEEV
T1 sequence (P25100 whole entry): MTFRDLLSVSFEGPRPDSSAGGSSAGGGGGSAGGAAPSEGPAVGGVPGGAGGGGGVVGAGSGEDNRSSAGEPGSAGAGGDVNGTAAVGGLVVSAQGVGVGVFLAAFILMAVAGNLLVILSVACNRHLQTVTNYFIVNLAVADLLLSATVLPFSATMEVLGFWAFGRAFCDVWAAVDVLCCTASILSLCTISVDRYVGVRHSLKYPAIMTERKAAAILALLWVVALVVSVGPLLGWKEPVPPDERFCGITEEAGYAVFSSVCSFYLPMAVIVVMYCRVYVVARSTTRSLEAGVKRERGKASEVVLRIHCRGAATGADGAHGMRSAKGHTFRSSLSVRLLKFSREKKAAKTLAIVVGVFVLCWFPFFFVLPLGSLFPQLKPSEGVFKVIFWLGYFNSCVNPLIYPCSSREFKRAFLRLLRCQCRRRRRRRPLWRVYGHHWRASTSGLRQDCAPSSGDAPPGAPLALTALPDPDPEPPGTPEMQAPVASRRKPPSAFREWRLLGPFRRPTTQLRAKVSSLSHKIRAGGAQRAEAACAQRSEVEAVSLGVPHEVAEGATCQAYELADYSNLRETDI
T1 sequence (P35368 whole entry): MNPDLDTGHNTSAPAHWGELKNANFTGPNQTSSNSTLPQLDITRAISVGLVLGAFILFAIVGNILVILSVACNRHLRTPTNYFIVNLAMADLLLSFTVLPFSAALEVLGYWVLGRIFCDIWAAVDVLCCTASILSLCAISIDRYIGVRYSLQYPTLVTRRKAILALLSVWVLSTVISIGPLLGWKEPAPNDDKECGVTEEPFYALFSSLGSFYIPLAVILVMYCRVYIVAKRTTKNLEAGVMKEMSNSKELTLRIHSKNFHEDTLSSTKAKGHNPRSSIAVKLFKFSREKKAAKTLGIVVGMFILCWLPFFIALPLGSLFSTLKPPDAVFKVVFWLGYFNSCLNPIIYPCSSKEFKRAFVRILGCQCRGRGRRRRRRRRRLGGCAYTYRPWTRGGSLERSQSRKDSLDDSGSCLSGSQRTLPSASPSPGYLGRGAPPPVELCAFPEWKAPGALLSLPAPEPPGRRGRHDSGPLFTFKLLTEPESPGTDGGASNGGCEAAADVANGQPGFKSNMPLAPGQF

[2] = biological target: Glutamate [NMDA] receptor; assay: Displacement of [3H]25-6981 from N-methyl-D-aspartate glutamate receptor; assay type: protein-complex assay
[3] = biological target: Adrenergic receptor alpha-1 (Homo sapiens) (UniProt P35348+P25100+P35368); assay: Selectivity ratio of alpha-1 receptor to that of NMDA was determined; assay type: protein assay
[4] = biological target: T2, Alpha-1A adrenergic receptor (Homo sapiens, UniProt P35348); assay: as §1
T2 sequence (P35348 whole entry): T1 sequence (P35348 whole entry)

Mus musculus = assay: In vivo evaluation for sound induced seizures in DBA/2 mice on intraperitoneal administration of compound 30 minutes before testing; assay type: functional; settings: ip
How it was run: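 Mice given the compound intraperitoneally, then tested in the standard sound-induced seizure assay. An ED50 in mg/kg was derived for protection.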

[5] = biological target: Glutamate receptor ionotropic, NMDA 2A (Rattus norvegicus, UniProt P35439+Q00959); assay: Evaluated for in vitro inhibition of recombinant rat NR1C/2A receptor expressed in xenopus oocytes; assay type: cell-based, Oocyte
Chain of Glutamate receptor ionotropic, NMDA 2A (Q00959 whole entry, one chain of several): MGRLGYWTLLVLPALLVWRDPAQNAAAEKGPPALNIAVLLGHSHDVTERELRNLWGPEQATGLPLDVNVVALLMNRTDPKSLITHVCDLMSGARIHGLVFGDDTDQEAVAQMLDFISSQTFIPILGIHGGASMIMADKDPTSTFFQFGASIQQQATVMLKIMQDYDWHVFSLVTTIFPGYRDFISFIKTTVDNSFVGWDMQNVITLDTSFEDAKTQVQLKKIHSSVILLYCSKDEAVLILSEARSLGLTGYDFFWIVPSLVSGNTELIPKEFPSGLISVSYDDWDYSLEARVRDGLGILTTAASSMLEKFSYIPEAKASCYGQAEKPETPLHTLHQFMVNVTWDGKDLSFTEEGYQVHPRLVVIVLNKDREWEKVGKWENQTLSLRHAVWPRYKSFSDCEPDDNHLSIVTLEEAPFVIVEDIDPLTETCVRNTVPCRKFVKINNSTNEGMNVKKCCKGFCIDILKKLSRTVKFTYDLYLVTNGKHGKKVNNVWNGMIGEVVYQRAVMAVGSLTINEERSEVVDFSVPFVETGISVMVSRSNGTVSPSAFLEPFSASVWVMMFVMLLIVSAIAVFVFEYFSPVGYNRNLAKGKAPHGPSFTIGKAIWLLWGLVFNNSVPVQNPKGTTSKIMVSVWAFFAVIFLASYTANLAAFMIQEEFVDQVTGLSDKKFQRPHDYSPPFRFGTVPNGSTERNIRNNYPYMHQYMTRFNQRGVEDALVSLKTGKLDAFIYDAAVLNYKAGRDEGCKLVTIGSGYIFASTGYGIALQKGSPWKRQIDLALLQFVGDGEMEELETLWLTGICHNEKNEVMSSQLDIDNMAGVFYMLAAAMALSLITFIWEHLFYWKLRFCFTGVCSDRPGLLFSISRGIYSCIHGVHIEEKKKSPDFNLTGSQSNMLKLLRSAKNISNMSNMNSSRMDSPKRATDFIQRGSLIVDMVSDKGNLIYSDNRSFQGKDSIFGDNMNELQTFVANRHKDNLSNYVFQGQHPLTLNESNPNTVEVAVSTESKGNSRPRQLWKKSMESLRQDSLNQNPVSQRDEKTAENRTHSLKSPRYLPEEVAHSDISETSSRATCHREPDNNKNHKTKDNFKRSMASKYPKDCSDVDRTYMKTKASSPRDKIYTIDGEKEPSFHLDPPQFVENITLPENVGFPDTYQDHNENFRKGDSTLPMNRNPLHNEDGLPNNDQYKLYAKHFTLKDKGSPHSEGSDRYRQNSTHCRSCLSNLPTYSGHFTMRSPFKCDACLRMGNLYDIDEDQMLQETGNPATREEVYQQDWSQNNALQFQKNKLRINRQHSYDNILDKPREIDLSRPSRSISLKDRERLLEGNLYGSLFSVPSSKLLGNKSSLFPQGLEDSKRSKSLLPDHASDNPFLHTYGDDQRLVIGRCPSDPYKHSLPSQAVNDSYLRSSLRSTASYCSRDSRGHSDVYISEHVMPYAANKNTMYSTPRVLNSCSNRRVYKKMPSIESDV
How it was run: (§2)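 Two-electrode voltage clamp on Xenopus oocytes expressing recombinant rat NMDA receptors, NR1C/2A or NR1C/2B subunit combination. Concentrations spanned 10 nM–[…]. Values are the geometric mean of three experiments.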

[6] = biological target: Glutamate receptor ionotropic, NMDA 2B (Rattus norvegicus, UniProt P35439+Q00960); assay: Evaluated for in vitro inhibition of recombinant rat NR1C/2B receptor expressed in xenopus oocytes; assay type: cell-based, Oocyte; how it was run: as §2
Chain of Glutamate receptor ionotropic, NMDA 2B (Q00960 whole entry, one chain of several): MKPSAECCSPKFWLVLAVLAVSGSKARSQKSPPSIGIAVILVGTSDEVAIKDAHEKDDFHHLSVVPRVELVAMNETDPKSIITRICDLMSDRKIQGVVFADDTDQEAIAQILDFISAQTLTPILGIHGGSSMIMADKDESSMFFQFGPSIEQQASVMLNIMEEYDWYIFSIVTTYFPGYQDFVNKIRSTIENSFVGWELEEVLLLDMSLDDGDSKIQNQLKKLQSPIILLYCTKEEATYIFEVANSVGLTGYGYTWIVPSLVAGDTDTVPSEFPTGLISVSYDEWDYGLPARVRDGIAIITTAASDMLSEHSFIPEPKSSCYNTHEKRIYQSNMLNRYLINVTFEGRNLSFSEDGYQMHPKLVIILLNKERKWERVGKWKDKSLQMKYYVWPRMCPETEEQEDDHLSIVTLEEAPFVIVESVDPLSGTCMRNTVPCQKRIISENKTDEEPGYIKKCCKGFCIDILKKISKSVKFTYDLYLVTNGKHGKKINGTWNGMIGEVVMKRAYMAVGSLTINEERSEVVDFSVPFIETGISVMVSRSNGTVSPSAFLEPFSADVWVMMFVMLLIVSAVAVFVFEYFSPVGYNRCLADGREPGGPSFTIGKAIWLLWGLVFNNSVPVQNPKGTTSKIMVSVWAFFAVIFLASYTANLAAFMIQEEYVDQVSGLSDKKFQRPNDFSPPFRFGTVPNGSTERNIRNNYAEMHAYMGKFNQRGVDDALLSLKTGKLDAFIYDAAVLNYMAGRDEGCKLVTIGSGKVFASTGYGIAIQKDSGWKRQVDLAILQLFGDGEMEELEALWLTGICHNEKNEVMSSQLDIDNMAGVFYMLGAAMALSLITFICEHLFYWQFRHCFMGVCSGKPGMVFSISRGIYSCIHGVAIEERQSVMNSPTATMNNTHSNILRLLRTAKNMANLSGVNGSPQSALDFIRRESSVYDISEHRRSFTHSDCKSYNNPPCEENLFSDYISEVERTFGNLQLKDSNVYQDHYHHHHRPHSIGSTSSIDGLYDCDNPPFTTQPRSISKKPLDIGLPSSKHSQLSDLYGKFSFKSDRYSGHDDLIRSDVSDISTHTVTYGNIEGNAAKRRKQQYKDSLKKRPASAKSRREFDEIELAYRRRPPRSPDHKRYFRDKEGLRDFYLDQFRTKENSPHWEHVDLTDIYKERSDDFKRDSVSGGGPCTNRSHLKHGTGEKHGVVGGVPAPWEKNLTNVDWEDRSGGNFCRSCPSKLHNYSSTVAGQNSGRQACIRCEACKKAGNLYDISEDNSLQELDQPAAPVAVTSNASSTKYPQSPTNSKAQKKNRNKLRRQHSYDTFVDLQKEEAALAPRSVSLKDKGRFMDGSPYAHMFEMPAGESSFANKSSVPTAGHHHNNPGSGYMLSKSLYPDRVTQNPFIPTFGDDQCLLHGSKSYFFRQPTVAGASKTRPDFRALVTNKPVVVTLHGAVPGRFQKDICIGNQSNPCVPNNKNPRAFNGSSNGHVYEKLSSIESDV

SMILES | Ki [1] | Ki [2] | Selectivity ratio [3] | Ki [4] | ED50 (Mus musculus) | IC50 [5] | IC50 [6]
C[C@@H](CN1CCC(Cc2ccccc2)CC1)[C@@H](O)c1ccc(O)cc1 | 180 nM | 5.6 nM | 32 | – | – | – | –
CC(Cc1ccc(O)cc1)CN1CCC(Cc2ccccc2)CC1 (stereo not given) | 91.5 nM | 3.4 nM | 27 | – | – | – | –
Cc1ccc(CC2(O)CCN(C[C@@H](O)Cc3ccc(O)cc3)CC2)cc1 | – | 7.5 nM | – | 7300 nM | 25 mg/kg | – | –
Oc1ccc(CC(O)CN2CCC(O)(Cc3ccc(Cl)cc3)CC2)cc1 (stereo not given) | 5610 nM | 15 nM | 374 | – | – | – | –
O=C(Cc1ccc(O)cc1)CN1CCC(Cc2ccccc2)CC1 | 610 nM | 22.6 nM | 27 | – | – | – | –
Oc1ccc(CC(O)CN2CCC(Cc3ccccc3)CC2)cc1 (stereo not given) | 305 nM | – | 80 | – | – | – | –
Cc1ccc(CC2(O)CCN(CC(O)Cc3ccc(O)cc3)CC2)cc1 (stereo not given) | 5915 nM | 7.5 nM | 789 | – | – | – | –
COC(Cc1ccc(O)cc1)CN1CCC(Cc2ccccc2)CC1 (stereo not given) | 305 nM | – | 15 | – | – | – | –
Oc1ccc(CC(O)CN2CCC(O)(Cc3ccc(Br)cc3)CC2)cc1 (stereo not given) | 2439 nM | – | 216 | – | – | – | –
Oc1ccc(CC(O)CN2CCC(O)(Cc3ccccc3)CC2)cc1 (stereo not given) | 4512 nM | 22.6 nM | 200 | – | – | – | –
Oc1ccc(C(O)CCN2CCC(Cc3ccccc3)CC2)cc1 (stereo not given) | 24.4 nM | 3.8 nM | 6 | – | – | – | –
Cc1ccc(CC2(O)CCN(C[C@H](O)Cc3ccc(O)cc3)CC2)cc1 | – | 4.9 nM | – | 7300 nM | 10 mg/kg | > 10000 nM | 19 nM
